Published values pooled from the literature.
Values after ≈ are worked out from the molar mass of the structure shown.

| Compound | target or system | assay | system | setting | quantity | result |
| --- | --- | --- | --- | --- | --- | --- |
| C[C@@H]1[C@H](O)[C@@H](C)/C=C/C=C/C=C/C=C/C=C/C=C/C=C/[C@H](O[C@@H]2O[C@H](C)[C@@H](O)[C@H](N)[C@@H]2O)C[C@@H]2O[C@](O)(C[C@@H](O)C[C@@H](O)[C@H](O)CC[C@@H](O)C[C@@H](O)CC(=O)O[C@H]1C)C[C@H](O)[C@H]2C(=O)O | Leishmania donovani | parasite growth | THP-1 | 72 h, intracellular, amastigote | IC50 | 0.6 µM |
| CCCCCCCCCCCCCCCCCCOc1cccc(CC(=O)OCCC[N+](C)(C)C)c1 | NCI-H522 | cell growth or viability, SRB |  | 10 µM | inhibition | 21.8% |
| CN1CCN(S(=O)(=O)c2ccc(-c3ccc4nncc(Nc5ncc(Cl)cn5)c4c3)cc2)CC1 | Leishmania donovani | parasite growth |  | intracellular, amastigote | EC50 | 0.035 µg/mL (≈ 0.0706 µM) |
| CCCCCCCCC1NCCc2cc(O)c(O)cc21 (stereo not shown) |  | ABTS scavenging |  | 10 min, dark | IC50 | 47.5 µM |
| CCCCCCCCCCCCCCCCCCOc1ccccc1CC(=O)OCC[N+](C)(C)C | NCI-H522 | cell growth or viability, SRB |  | 10 µM | inhibition | 97.8% |
| COc1cccc(C2NCCc3cc(O)c(O)cc32)c1O (stereo not shown) |  | ABTS scavenging |  | 10 min, dark | IC50 | 8.51 µM |
| COc1cc(/C=C/C(=O)CC(=O)/C=C/c2ccc(O)c(OC)c2)ccc1O |  | ABTS scavenging |  | 20 min | IC50 | 165 µg/mL |
| CCCCCCCCCCCCCCCCCCOc1cccc(CC(=O)OCC[N+](C)(C)C)c1 | NCI-H522 | cell growth or viability, SRB |  | 10 µM | inhibition | 13.3% |
| c1ccc(-c2ccc3c(c2)NC(C2Nc4cc(-c5ccccc5)ccc4O2)O3)cc1 (stereo not shown) | Leishmania donovani | parasite growth, resazurin |  | 72 h, promastigote | IC50 | 9.21 µM |
| CCCCCCCCCCCCCCCCOP(=O)([O-])OCC[N+](C)(C)C | Leishmania donovani | parasite growth | THP-1 | 72 h, intracellular, amastigote | IC50 | 3.78 µM |
| COc1cccc(C2NCCc3cc(O)c(O)cc32)c1 (stereo not shown) |  | ABTS scavenging |  | 10 min, dark | IC50 | 11.2 µM |
| O=C1O[C@H]([C@@H](O)CO)C(O)=C1O |  | ABTS scavenging |  |  | IC50 | 4.24 µg/mL |
| c1ccc(Oc2ccc(Nc3c4c(nc5ccccc35)CCC4)cc2)cc1 | Leishmania donovani | parasite growth | THP-1 | intracellular, amastigote | IC50 | 0.57 µM |
| O=C(O)CCC(=O)OCCN(Cc1ccc(Oc2ccc([N+](=O)[O-])cc2)cc1)C(=O)C(Cl)Cl | Leishmania donovani | parasite growth, resazurin |  | 72 h, promastigote | IC50 | 2.68 µM |
| CCOc1ccc(Nc2c3c(nc4ccccc24)CCC3)cc1 | Leishmania donovani | parasite growth | THP-1 | 72 h, intracellular, amastigote | IC50 | 0.78 µM |
| CCCCCCCCCC1NCCc2cc(O)c(O)cc21 (stereo not shown) |  | ABTS scavenging |  | 10 min, dark | IC50 | 57.3 µM |
